This note sets out measurements from ChEMBL document CHEMBL2440012, “Design, synthesis and anticonvulsant properties of new N-Mannich bases derived from 3-phenylpyrrolidine-2,5-diones” (Bioorg Med Chem, 2013).

Data set [1] relates to Mus musculus. The experiment in a line: Neurotoxicity in albino CF1 mouse assessed as minimum motor impairment at 300 mg/kg, ip measured after 4 hrs by rotorod test. The settings on record: in vivo. Details: dose 300 mg/kg, route intraperitoneal. The class given is toxicity, organism-based. The gist of the method: (§1)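 Male CF-1 mice given ip suspension in 0.5% methylcellulose/water at 30, 100 and 300 mg/kg; MES, scPTZ (pentylenetetrazole 85 mg/kg sc, CD97 dose for clonic seizures ≥5 s) and rotarod (inability to hold balance 1 min in each of three trials) assessed at 0.5 and 4 h; value is minimum dose active in half or more animals.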
Background: Falling from the rotarod earlier than controls is read as motor impairment.

Data set [2] has as its system Mus musculus. Nature of the data set: Neurotoxicity in albino CF1 mouse assessed as minimum motor impairment at 300 mg/kg, ip measured after 0.5 hr by rotorod test. Details: dose 300 mg/kg, route intraperitoneal. The settings on record: in vivo. The class given is toxicity, organism-based. The gist of the method:
as §1

In data set [3] the test system is Mus musculus. The experiment in a line: Anticonvulsant activity in albino CF1 mouse assessed as protection against subcutaneous pentylenetetrazole-induced convulsion at 300 mg/kg, ip measured after 4 hrs. The class given is functional, organism-based. Details: dose 300 mg/kg. The gist of the method: as §1
Data set [4] relates to Mus musculus. Nature of the data set: Anticonvulsant activity in albino CF1 mouse assessed as protection against subcutaneous pentylenetetrazole-induced convulsion at 300 mg/kg, ip measured after 0.5 hrs. The class given is functional, organism-based. Set-up: dose 300 mg/kg. The gist of the method: as §1
For data set [5], the system named is Mus musculus. Nature of the data set: Anticonvulsant activity in ip dosed albino CF1 mouse assessed as protection against maximal electroshock-induced seizures in half or more animals measured after 0.5 hr. The settings on record: read-out: MED. The class given is functional. The gist of the method: as §1
For orientation: The maximal electroshock test induces tonic seizures with an electrical stimulus.

Data set [6] deals with Mus musculus. Nature of the data set: Anticonvulsant activity in ip dosed albino CF1 mouse assessed as protection against maximal electroshock-induced seizures in half or more animals measured after 4 hrs. In kind it is functional. The settings on record: read-out: MED. The gist of the method:
as §1

The subject of data set [7] is Rattus norvegicus. The experiment in a line: Anticonvulsant activity in albino Sprague-Dawley rat assessed as protection against maximal electroshock-induced seizures at 30 mg/kg, po measured after 4 hrs. In kind it is functional. The gist of the method:
(§2)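 Male Sprague-Dawley rats, four per group, dosed p.o. at 30 mg/kg in 0.5% methylcellulose/water suspension; MES test at 0.25, 0.5, 1, 2 and 4 h, motor impairment examined in parallel; number of rats out of four protected.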

Data set [8] has as its system Rattus norvegicus. Nature of the data set: Anticonvulsant activity in albino Sprague-Dawley rat assessed as protection against maximal electroshock-induced seizures at 30 mg/kg, po measured after 2 hrs. In kind it is functional. The gist of the method:
as §2

The test system of data set [9] is Rattus norvegicus. Nature of the data set: Anticonvulsant activity in albino Sprague-Dawley rat assessed as protection against maximal electroshock-induced seizures at 30 mg/kg, po measured after 1 hr. The class given is functional. The gist of the method: as §2
Data set [10] relates to Rattus norvegicus. The experiment in a line: Anticonvulsant activity in albino Sprague-Dawley rat assessed as protection against maximal electroshock-induced seizures at 30 mg/kg, po measured after 0.5 hr. The class given is functional. The gist of the method:
as §2

Data set [11] concerns Rattus norvegicus. Nature of the data set: Anticonvulsant activity in albino Sprague-Dawley rat assessed as protection against maximal electroshock-induced seizures at 30 mg/kg, po measured after 0.25 hr. The class given is functional. The gist of the method: as §2
For data set [12], the system named is Mus musculus. Nature of the data set: Neurotoxicity in ip dosed albino CF1 mouse assessed as minimum motor impairment in half or more animals measured after 0.5 hrs by rotorod test. In kind it is toxicity, organism-based. To be noted: in vivo. The gist of the method: as §1
Data set [13] concerns Mus musculus. The experiment in a line: Anticonvulsant activity in albino CF1 mouse assessed as protection against maximal electroshock-induced seizures at 300 mg/kg, ip measured after 0.5 hr. In kind it is functional, organism-based. Details: dose 300 mg/kg. The gist of the method: as §1
Data set [14] deals with Mus musculus. The experiment in a line: Anticonvulsant activity in albino CF1 mouse assessed as protection against maximal electroshock-induced seizures at 300 mg/kg, ip measured after 4 hrs. The class given is functional, organism-based. Set-up: dose 300 mg/kg. The gist of the method:
as §1

Activity calls are given as the source filed them. No cut-off for these calls is given here.

With `O=C1CC(c2cccc(Cl)c2)C(=O)N1CN1CCN(C2CCCCC2)CC1` (racemic), the Activity entry in the data set on Mus musculus [1] and in the data set with Mus musculus [2] was “Non-toxic” throughout. In addition, the outcome in the data set with Mus musculus [3] and with Mus musculus [4] was inactive. Moreover, the minimal effective dose in the data set with Mus musculus [5] and in the data set with Mus musculus [6] was 300 mg/kg throughout.
`O=C1CC(c2cccc(Cl)c2)C(=O)N1CN1CCC(Cc2ccccc2)CC1` (racemic): the result in the data set with Rattus norvegicus [7], with Rattus norvegicus [10], with Mus musculus [3] and in the data set on Mus musculus [4] was inactive. Further, the Activity is reported as 50% with Rattus norvegicus [8]; 25% with Rattus norvegicus [9]; 50% with Rattus norvegicus [11]; “Non-toxic” in the data set on Mus musculus [1]; “Non-toxic” with Mus musculus [2]. Moreover, the values for the minimal effective dose with Mus musculus [5] and in the data set with Mus musculus [6] were 300 mg/kg and 100 mg/kg, respectively.
For `O=C1CC(c2ccc(Cl)cc2)C(=O)N1CN1CCN(c2ncccn2)CC1` (racemic), the Activity entry with Mus musculus [1] is “Non-toxic”. For the same compound, in the data set on Mus musculus [12], the MED turned out to be 300 mg/kg. In addition, the result in the data set on Mus musculus [3], in the data set with Mus musculus [4], in the data set with Mus musculus [13] and in the data set on Mus musculus [14] was inactive.
Take `O=C1CC(c2ccc(Cl)cc2)C(=O)N1CN1CCN(C2CCCCC2)CC1` (racemic): the Activity entry in the data set on Mus musculus [1] and in the data set on Mus musculus [2] was “Non-toxic” throughout. The result with Mus musculus [3], in the data set with Mus musculus [4] and in the data set with Mus musculus [13] was inactive. In addition, the minimal effective dose with Mus musculus [6] stood at 100 mg/kg.
In the case of `O=C1CC(c2ccc(Cl)cc2)C(=O)N1CN1CCOCC1` (racemic), the Activity result in the data set with Mus musculus [1] and in the data set with Mus musculus [2] was “Non-toxic” throughout. Besides, the result in the data set with Mus musculus [3] and in the data set with Mus musculus [4] was inactive. The minimal effective dose in the data set on Mus musculus [5] is 100 mg/kg; in the data set with Mus musculus [6], 300 mg/kg.
As to `O=C1CC(c2ccccc2Cl)C(=O)N1CN1CCN(c2ccccc2Cl)CC1` (racemic), the Activity entry in the data set on Mus musculus [1] and in the data set with Mus musculus [2] was “Non-toxic” in each case. The result with Mus musculus [3], with Mus musculus [4], in the data set on Mus musculus [13] and in the data set on Mus musculus [14] was inactive.
Take `O=C1CC(c2ccccc2Cl)C(=O)N1CN1CCN(c2ccc(Cl)cc2)CC1` (racemic): the Activity result with Mus musculus [1] and in the data set on Mus musculus [2] was “Non-toxic” in each case. Further, the outcome in the data set on Mus musculus [3], with Mus musculus [4] and in the data set with Mus musculus [13] was inactive. Further, the minimal effective dose with Mus musculus [6] was 300 mg/kg.
For `O=C1CC(c2ccccc2Cl)C(=O)N1CN1CCN(c2cccc(C(F)(F)F)c2)CC1` (racemic), the Activity entry in the data set with Mus musculus [1] and in the data set with Mus musculus [2] was “Non-toxic” each time. In addition, the outcome with Mus musculus [3], with Mus musculus [4] and in the data set with Mus musculus [13] was inactive. Further, in the data set on Mus musculus [6], the minimal effective dose amounted to 100 mg/kg.
On to `O=C1CC(c2cccc(Cl)c2)C(=O)N1CN1CCN(c2ccccc2F)CC1` (racemic), for which the Activity result with Mus musculus [1] is on record as “Non-toxic”. Moreover, the MED in the data set with Mus musculus [12] is 300 mg/kg. The outcome in the data set on Mus musculus [3], with Mus musculus [4] and in the data set with Mus musculus [13] was inactive. Also, the minimal effective dose in the data set with Mus musculus [6] came out at 100 mg/kg.
For `O=C1CC(c2cccc(Cl)c2)C(=O)N1CN1CCN(c2ccccc2Cl)CC1` (racemic), the Activity entry in the data set on Mus musculus [1] and in the data set on Mus musculus [2] was “Non-toxic” in each case. For the same compound, the outcome with Mus musculus [3], in the data set with Mus musculus [4], with Mus musculus [13] and in the data set with Mus musculus [14] was inactive.
For `O=C1CC(c2cccc(Cl)c2)C(=O)N1CN1CCN(c2cccc(Cl)c2)CC1` (racemic), the Activity entry with Mus musculus [1] and in the data set with Mus musculus [2] was “Non-toxic” throughout. Also, the result in the data set with Mus musculus [3], with Mus musculus [4], in the data set on Mus musculus [13] and in the data set with Mus musculus [14] was inactive.
Turning to `O=C1CC(c2cccc(Cl)c2)C(=O)N1CN1CCN(c2ccc(Cl)cc2)CC1` (racemic), the Activity result in the data set with Mus musculus [1] and in the data set on Mus musculus [2] was “Non-toxic” in each case. Further, the result in the data set on Mus musculus [3] and in the data set with Mus musculus [4] was inactive. Also, the minimal effective dose with Mus musculus [5] stood at 300 mg/kg; in the data set with Mus musculus [6] it was 100 mg/kg.
For the compound `Cc1cccc(N2CCN(CN3C(=O)CC(c4cccc(Cl)c4)C3=O)CC2)c1` (racemic), the Activity result with Mus musculus [1] is “Non-toxic”. For the same compound, in the data set with Mus musculus [12], the MED was found to be 100 mg/kg. The outcome in the data set with Mus musculus [3], in the data set on Mus musculus [4] and in the data set with Mus musculus [13] was inactive. In addition, the minimal effective dose in the data set on Mus musculus [6] is 30 mg/kg.
As to `O=C1CC(c2ccc(Cl)cc2)C(=O)N1CN1CCN(c2ccc(Cl)cc2)CC1` (racemic), the Activity entry in the data set on Mus musculus [1] and with Mus musculus [2] was “Non-toxic” in each case. The outcome in the data set on Mus musculus [3], in the data set with Mus musculus [4], in the data set with Mus musculus [13] and in the data set with Mus musculus [14] was inactive.
Regarding `O=C1CC(c2ccc(Cl)cc2)C(=O)N1CN1CCN(c2cccc(C(F)(F)F)c2)CC1` (racemic), in the data set on Mus musculus [1], the Activity entry is “Non-toxic”. Moreover, the MED with Mus musculus [12] is 300 mg/kg. Further, the result in the data set with Mus musculus [3], in the data set on Mus musculus [4] and in the data set with Mus musculus [13] was inactive. Also, the minimal effective dose in the data set with Mus musculus [6] is 100 mg/kg.
With `O=C1CC(c2ccccc2)C(=O)N1CN1CCN(C2CCCCC2)CC1` (racemic), the Activity entry with Mus musculus [1] and with Mus musculus [2] was “Non-toxic” each time. Also, the outcome with Mus musculus [3], in the data set with Mus musculus [4], with Mus musculus [13] and in the data set with Mus musculus [14] was inactive.
Regarding `O=C1CC(c2ccccc2Cl)C(=O)N1CN1CCN(C2CCCCC2)CC1` (racemic), the Activity result in the data set on Mus musculus [1] and with Mus musculus [2] was “Non-toxic” in each case. The result with Mus musculus [3], with Mus musculus [4] and with Mus musculus [13] was inactive. Further, the minimal effective dose in the data set on Mus musculus [6] was 100 mg/kg.
On to `O=C1CC(c2cccc(Cl)c2)C(=O)N1CN1CCN(c2ncccn2)CC1` (racemic), for which the outcome in the data set on Rattus norvegicus [7], with Rattus norvegicus [8], with Rattus norvegicus [9], in the data set with Rattus norvegicus [10], in the data set with Rattus norvegicus [11] and in the data set on Mus musculus [3] was inactive. Moreover, the result in the data set with Mus musculus [4] and in the data set on Mus musculus [13] was inactive. For the same compound, the Activity result in the data set on Mus musculus [1] and in the data set on Mus musculus [2] was “Non-toxic” in each case. In the data set with Mus musculus [6], the minimal effective dose turned out to be 100 mg/kg.
